# Test results from ChEMBL document CHEMBL1139437, “Design, synthesis, and preliminary pharmacological evaluation of 4-aminopiperidine derivatives as N-type calcium channel blockers active on pain and neuropathic pain” (J Med Chem, 2004).
# pIC50: −log10 of the molar value.
# Tests used:
# Mus musculus [1] = test: Analgesic activity was evaluated in mouse hotplate test; expressed as licking latency after 15 min of treatment at a dose of 30 ug intracerebroventricularly; format: functional
# Outline: (§1)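 Male Swiss albino mice (23-30 g); icv injection of 5 μL (saline or H2O/DMSO 2:1) under brief anaesthesia. Paw-licking latency (s) on hot plate read before injection and every 15 min up to 60 min. Mice with pretest latency below 12 or over 18 s excluded; cutoff 45 s. Statistics against saline- or vehicle-treated controls.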
# Mus musculus [2] = test: Analgesic activity was evaluated in mouse hotplate test; expressed as licking latency after 30 min of treatment at a dose of 30 ug intracerebroventricularly; format: functional; outline: as §1
# Mus musculus [3] = organism: Mus musculus; test: Percentage analgesic efficacy when compared to morphine; format: functional; set-up: concentration or dose not given beside the values
# Outline: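 Male Swiss albino mice, hot-plate test, paw-licking latency; pretest 12–18 s required, cutoff 45 s. Icv injection of 5 μL under brief anaesthesia, in saline or H2O/DMSO 2:1, at maximal soluble dose. Latency read before and every 15 min after dosing. Efficacy = (peak latency − pretest) as % of the same value for morphine 10 μg/mouse icv; non-significant effects scored 0.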
# Mus musculus [4] = test: Analgesic activity was evaluated in mouse hotplate test; expressed as licking latency after 45 min of treatment at a dose of 30 ug intracerebroventricularly; format: functional; outline: as §1
# Rattus norvegicus [5] = test: Antihyperalgesic activity was evaluated in rat (sn) paw pressure test after 30 min at a dose of 30 ug intracerebroventricularly
# Rattus norvegicus [6] = test: Antihyperalgesic activity was evaluated in rat (dx) paw pressure test after 30 min at a dose of 30 ug intracerebroventricularly
# Rattus norvegicus [7] = test: Antihyperalgesic activity was evaluated in rat (dx) paw pressure test after 45 min at a dose of 30 ug intracerebroventricularly
# Rattus norvegicus [8] = test: Antihyperalgesic activity was evaluated in rat (dx) paw pressure test after 60 min at a dose of 30 ug intracerebroventricularly
# Rattus norvegicus [9] = test: Antihyperalgesic activity was evaluated in rat (sn) paw pressure test after 45 min at a dose of 30 ug intracerebroventricularly
# Rattus norvegicus [10] = test: Antihyperalgesic activity was evaluated in rat (sn) paw pressure test after 60 min at a dose of 30 ug intracerebroventricularly
# [11] = target: Voltage-dependent N-type calcium channel subunit alpha-1B (Rattus norvegicus) (UniProt Q02294); test: In vitro antagonism of N-type calcium channels expressed in PC12 cells was determined as the increase in intracellular calcium influx
# Sequence of Voltage-dependent N-type calcium channel subunit alpha-1B (Rattus norvegicus) (Q02294 whole entry, looked up): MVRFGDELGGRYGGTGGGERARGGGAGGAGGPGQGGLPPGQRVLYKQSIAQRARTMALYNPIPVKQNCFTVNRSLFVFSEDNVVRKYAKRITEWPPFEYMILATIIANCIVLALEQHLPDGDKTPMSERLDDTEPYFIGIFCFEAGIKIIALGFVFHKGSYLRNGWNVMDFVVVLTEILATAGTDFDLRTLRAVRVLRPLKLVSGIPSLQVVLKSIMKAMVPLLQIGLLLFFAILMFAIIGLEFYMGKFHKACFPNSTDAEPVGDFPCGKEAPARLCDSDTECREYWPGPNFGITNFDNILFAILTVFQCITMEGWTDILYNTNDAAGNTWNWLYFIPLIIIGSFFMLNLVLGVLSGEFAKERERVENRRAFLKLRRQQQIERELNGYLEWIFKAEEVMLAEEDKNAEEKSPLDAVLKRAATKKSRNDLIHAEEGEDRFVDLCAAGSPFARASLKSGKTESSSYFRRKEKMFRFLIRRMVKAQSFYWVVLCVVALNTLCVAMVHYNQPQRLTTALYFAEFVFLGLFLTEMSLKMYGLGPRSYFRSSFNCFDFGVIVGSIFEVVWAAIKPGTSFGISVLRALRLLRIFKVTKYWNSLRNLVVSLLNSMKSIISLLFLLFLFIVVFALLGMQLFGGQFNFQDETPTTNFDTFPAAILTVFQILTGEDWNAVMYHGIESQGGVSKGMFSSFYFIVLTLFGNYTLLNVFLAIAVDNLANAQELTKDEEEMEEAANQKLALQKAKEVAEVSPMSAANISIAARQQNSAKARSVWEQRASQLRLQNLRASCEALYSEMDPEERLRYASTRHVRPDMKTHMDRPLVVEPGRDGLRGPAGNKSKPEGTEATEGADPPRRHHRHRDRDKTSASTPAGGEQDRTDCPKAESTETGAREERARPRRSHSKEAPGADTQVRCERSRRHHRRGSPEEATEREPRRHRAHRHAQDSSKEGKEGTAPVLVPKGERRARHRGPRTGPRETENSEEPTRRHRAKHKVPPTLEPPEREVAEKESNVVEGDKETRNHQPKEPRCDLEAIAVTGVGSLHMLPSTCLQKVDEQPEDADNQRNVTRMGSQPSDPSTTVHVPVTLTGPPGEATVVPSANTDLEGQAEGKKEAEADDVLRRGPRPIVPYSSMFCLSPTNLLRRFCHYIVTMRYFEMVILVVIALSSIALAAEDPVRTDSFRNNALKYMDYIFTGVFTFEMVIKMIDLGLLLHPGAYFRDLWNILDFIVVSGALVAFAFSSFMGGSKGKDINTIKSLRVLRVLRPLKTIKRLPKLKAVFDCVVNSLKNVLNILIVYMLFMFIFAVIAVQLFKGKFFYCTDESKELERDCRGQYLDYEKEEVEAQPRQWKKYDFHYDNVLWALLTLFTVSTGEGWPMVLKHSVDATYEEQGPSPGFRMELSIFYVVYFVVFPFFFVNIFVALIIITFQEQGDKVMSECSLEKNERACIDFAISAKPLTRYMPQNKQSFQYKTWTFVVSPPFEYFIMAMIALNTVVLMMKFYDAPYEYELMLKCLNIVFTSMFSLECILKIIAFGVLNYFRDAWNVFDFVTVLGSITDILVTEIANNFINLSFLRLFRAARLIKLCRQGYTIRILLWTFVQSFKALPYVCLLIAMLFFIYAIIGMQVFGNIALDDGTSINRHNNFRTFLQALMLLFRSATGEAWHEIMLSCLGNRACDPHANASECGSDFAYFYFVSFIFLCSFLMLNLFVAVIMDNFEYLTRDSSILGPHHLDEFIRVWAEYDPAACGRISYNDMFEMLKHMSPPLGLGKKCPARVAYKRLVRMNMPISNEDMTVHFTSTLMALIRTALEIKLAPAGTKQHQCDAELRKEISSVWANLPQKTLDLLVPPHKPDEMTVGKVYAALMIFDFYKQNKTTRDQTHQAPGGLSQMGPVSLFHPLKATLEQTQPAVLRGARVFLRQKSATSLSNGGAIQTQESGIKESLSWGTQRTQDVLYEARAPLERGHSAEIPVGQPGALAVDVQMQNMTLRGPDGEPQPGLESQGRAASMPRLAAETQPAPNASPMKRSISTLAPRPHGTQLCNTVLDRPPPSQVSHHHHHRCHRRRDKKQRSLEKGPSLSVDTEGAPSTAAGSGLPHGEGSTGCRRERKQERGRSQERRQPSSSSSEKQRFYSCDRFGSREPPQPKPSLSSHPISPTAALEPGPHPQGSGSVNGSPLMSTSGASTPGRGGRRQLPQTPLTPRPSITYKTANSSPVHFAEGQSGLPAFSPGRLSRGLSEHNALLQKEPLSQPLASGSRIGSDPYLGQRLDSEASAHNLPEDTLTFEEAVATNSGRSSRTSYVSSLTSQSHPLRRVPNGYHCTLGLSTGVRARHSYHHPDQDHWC
# [12] = target: Voltage-dependent N-type calcium channel subunit alpha-1B (Rattus norvegicus) (UniProt Q02294); test: In vitro antagonism of N-type calcium channels expressed in PC12 cells was determined as the increase in intracellular calcium influx in the presence of 10 uM nifedipine
# Mus musculus [13] = test: Analgesic activity was evaluated in mouse hotplate test; expressed as licking latency after 30 min of treatment at a dose of 10 ug intracerebroventricularly; format: functional; outline: as §1
# Mus musculus [14] = test: Analgesic activity was evaluated in mouse hotplate test; expressed as licking latency after 45 min of treatment at a dose of 10 ug intracerebroventricularly; format: functional; outline: as §1
# Mus musculus [15] = test: Analgesic activity was evaluated in mouse hotplate test; expressed as licking latency after 15 min of treatment at a dose of 10 ug intracerebroventricularly; format: functional; outline: as §1
# Mus musculus [16] = test: Analgesic activity was evaluated in mouse hotplate test; expressed as licking latency after 15 min of treatment at a dose of 40 ug intracerebroventricularly; format: functional; outline: as §1
# Mus musculus [17] = test: Analgesic activity was evaluated in mouse hotplate test; expressed as licking latency after 30 min of treatment at a dose of 40 ug intracerebroventricularly; format: functional; outline: as §1
# Mus musculus [18] = test: Analgesic activity was evaluated in mouse hotplate test; expressed as licking latency after 45 min of treatment at a dose of 40 ug intracerebroventricularly; format: functional; outline: as §1
# Rattus norvegicus [19] = test: Antihyperalgesic activity was evaluated in rat (dx) paw pressure test after 30 min at a dose of 50 ug intracerebroventricularly
# Rattus norvegicus [20] = test: Antihyperalgesic activity was evaluated in rat (dx) paw pressure test after 45 min at a dose of 50 ug intracerebroventricularly
# Rattus norvegicus [21] = test: Antihyperalgesic activity was evaluated in rat (dx) paw pressure test after 60 min at a dose of 50 ug intracerebroventricularly
# Rattus norvegicus [22] = test: Antihyperalgesic activity was evaluated in rat (sn) paw pressure test after 30 min at a dose of 50 ug intracerebroventricularly
# Rattus norvegicus [23] = test: Antihyperalgesic activity was evaluated in rat (sn) paw pressure test after 45 min at a dose of 50 ug intracerebroventricularly
# Rattus norvegicus [24] = test: Antihyperalgesic activity was evaluated in rat (sn) paw pressure test after 60 min at a dose of 50 ug intracerebroventricularly
# Mus musculus [25] = test: Analgesic activity was evaluated in mouse hotplate test; expressed as licking latency after 15 min of treatment at a dose of 50 ug intracerebroventricularly; format: functional; outline: as §1
# Mus musculus [26] = test: Analgesic activity was evaluated in mouse hotplate test; expressed as licking latency after 30 min of treatment at a dose of 50 ug intracerebroventricularly; format: functional; outline: as §1
# Mus musculus [27] = test: Analgesic activity was evaluated in mouse hotplate test; expressed as licking latency after 45 min of treatment at a dose of 50 ug intracerebroventricularly; format: functional; outline: as §1
# Mus musculus [28] = test: Analgesic activity was evaluated in mouse hotplate test; expressed as licking latency after 30 min of treatment at a dose of 20 ug intracerebroventricularly; format: functional; outline: as §1
# Mus musculus [29] = test: Analgesic activity was evaluated in mouse hotplate test; expressed as licking latency after 45 min of treatment at a dose of 20 ug intracerebroventricularly; format: functional; outline: as §1
# Mus musculus [30] = test: Analgesic activity was evaluated in mouse hotplate test; expressed as licking latency after 15 min of treatment at a dose of 20 ug intracerebroventricularly; format: functional; outline: as §1
# Mus musculus [31] = test: Analgesic activity was evaluated in mouse hotplate test; expressed as licking latency after 30 min of treatment at a dose of 15 ug intracerebroventricularly; format: functional; outline: as §1
# Mus musculus [32] = test: Analgesic activity was evaluated in mouse hotplate test; expressed as licking latency after 45 min of treatment at a dose of 15 ug intracerebroventricularly; format: functional; outline: as §1
# Mus musculus [33] = test: Analgesic activity was evaluated in mouse hotplate test; expressed as licking latency after 15 min of treatment at a dose of 15 ug intracerebroventricularly; format: functional; outline: as §1
# Mus musculus [34] = test: Analgesic activity was evaluated in mouse hotplate test; expressed as licking latency after 30 min of treatment at a dose of 25 ug intracerebroventricularly; format: functional; outline: as §1
# Mus musculus [35] = test: Analgesic activity was evaluated in mouse hotplate test; expressed as licking latency after 15 min of treatment at a dose of 25 ug intracerebroventricularly; format: functional; outline: as §1
# Mus musculus [36] = test: Analgesic activity was evaluated in mouse hotplate test; expressed as licking latency after 45 min of treatment at a dose of 25 ug intracerebroventricularly; format: functional; outline: as §1
structure (smiles),measurement,setting,value
COc1ccc(C(C#N)(CCCNC2CCN(CCOc3ccccc3)CC2)C(C)C)cc1OC.Cl (stereo not drawn),Latency,Mus musculus [1],22.6 s
same,Latency,Mus musculus [2],16.5 s
same,Efficacy,Mus musculus [3],59%
same,Latency,Mus musculus [4],15.2 s
same,Activity,Rattus norvegicus [5],57.3 g
same,Activity,Rattus norvegicus [6],33.4 g
same,Activity,Rattus norvegicus [7],38.6 g
same,Activity,Rattus norvegicus [8],40.5 g
same,Activity,Rattus norvegicus [9],55.6 g
same,Activity,Rattus norvegicus [10],59.4 g
same,pIC50,[11],5.42
same,pIC50,[12],5.51
COc1ccc(CCNC2CCN(CCCC(C#N)(c3ccc(OC)c(OC)c3)C(C)C)CC2)cc1OC.O=C(O)C(=O)O (stereo not drawn),Latency,Mus musculus [13],18.3 s
same,Efficacy,Mus musculus [3],0%
same,Latency,Mus musculus [14],17.6 s
same,Latency,Mus musculus [15],17.2 s
CC(C)CC(N)C(=O)NC1CCN(C(=O)CCC(c2ccc(F)cc2)c2ccc(F)cc2)CC1.Cl (stereo not drawn),Latency,Mus musculus [16],23.2 s
same,Latency,Mus musculus [17],22.6 s
same,Efficacy,Mus musculus [3],71%
same,Latency,Mus musculus [18],16.6 s
same,Activity,Rattus norvegicus [19],62.5 g
same,Activity,Rattus norvegicus [20],60.3 g
same,Activity,Rattus norvegicus [21],55.8 g
same,Activity,Rattus norvegicus [22],55.9 g
same,Activity,Rattus norvegicus [23],61.3 g
same,Activity,Rattus norvegicus [24],63.2 g
COc1ccc(C(C#N)(CCCN2CCC(NCCOc3ccccc3)CC2)C(C)C)cc1OC.O=C(O)C(=O)O (stereo not drawn),Efficacy,Mus musculus [3],61%
same,Latency,Mus musculus [25],22.3 s
same,Latency,Mus musculus [26],20.8 s
same,Latency,Mus musculus [27],18.9 s
same,Activity,Rattus norvegicus [19],61.7 g
same,Activity,Rattus norvegicus [20],58.3 g
same,Activity,Rattus norvegicus [21],54.8 g
same,Activity,Rattus norvegicus [22],59.5 g
same,Activity,Rattus norvegicus [23],64.7 g
same,Activity,Rattus norvegicus [24],60.6 g
same,pIC50,[11],6.15
same,pIC50,[12],6.40
COc1ccc(C(C#N)(CCC(=O)N2CCC(NCCOc3ccccc3)CC2)C(C)C)cc1OC.O=C(O)C(=O)O (stereo not drawn),Latency,Mus musculus [13],18.5 s
same,Efficacy,Mus musculus [3],0%
same,Latency,Mus musculus [14],13.8 s
same,Latency,Mus musculus [15],15.7 s
COc1ccc(CCNC2CCN(Cc3ccccc3)CC2)cc1OC.Cl,Efficacy,Mus musculus [3],0%
same,Latency,Mus musculus [25],15.5 s
same,Latency,Mus musculus [26],16.7 s
same,Latency,Mus musculus [27],15.3 s
COc1ccc(CCNC2CCN(CCCC(c3ccc(F)cc3)c3ccc(F)cc3)CC2)cc1OC.Cl,Latency,Mus musculus [13],16.3 s
same,Efficacy,Mus musculus [3],51%
same,Latency,Mus musculus [14],16.6 s
same,Latency,Mus musculus [15],21.5 s
O=C(CCC(c1ccc(F)cc1)c1ccc(F)cc1)NC1CCNCC1.O=C(O)C(=O)O,Latency,Mus musculus [28],16.7 s
same,Efficacy,Mus musculus [3],64%
same,Latency,Mus musculus [29],17.1 s
same,Latency,Mus musculus [30],21.8 s
Cl.O=C(CCC(c1ccc(F)cc1)c1ccc(F)cc1)NC1CCN(CCO)CC1,Latency,Mus musculus [31],16.8 s
same,Efficacy,Mus musculus [3],0%
same,Latency,Mus musculus [32],17.3 s
same,Latency,Mus musculus [33],16.9 s
COc1ccc(CCNC2CCN(CCCC(C#N)(c3ccccc3)C(C)C)CC2)cc1OC.O=C(O)C(=O)O (stereo not drawn),Latency,Mus musculus [13],18.1 s
same,Efficacy,Mus musculus [3],0%
same,Latency,Mus musculus [14],17.5 s
same,Latency,Mus musculus [15],16.6 s
CCCCNC1CCN(CCCC(C#N)(c2ccc(OC)c(OC)c2)C(C)C)CC1.Cl (stereo not drawn),Latency,Mus musculus [1],23.1 s
same,Latency,Mus musculus [2],21.3 s
same,Efficacy,Mus musculus [3],59%
same,Latency,Mus musculus [4],18.7 s
same,Activity,Rattus norvegicus [5],59.1 g
same,Activity,Rattus norvegicus [6],47.3 g
same,Activity,Rattus norvegicus [7],43.5 g
same,Activity,Rattus norvegicus [8],38.6 g
same,Activity,Rattus norvegicus [9],57.3 g
same,Activity,Rattus norvegicus [10],59.2 g
COc1ccc(CCNC2CCN(C(=O)CCC(C#N)(c3ccc(OC)c(OC)c3)C(C)C)CC2)cc1OC.O=C(O)C(=O)O (stereo not drawn),Latency,Mus musculus [13],18.8 s
same,Efficacy,Mus musculus [3],0%
same,Latency,Mus musculus [14],17.3 s
same,Latency,Mus musculus [15],16.5 s
CCCCN1CCC(NCCCC(C#N)(c2ccc(OC)c(OC)c2)C(C)C)CC1.Cl (stereo not drawn),Latency,Mus musculus [34],21.6 s
same,Efficacy,Mus musculus [3],47%
same,Latency,Mus musculus [35],20.5 s
same,Latency,Mus musculus [36],19 s
COc1ccc(C(C#N)(CCCNC2CCN(C/C=C/c3ccccc3)CC2)C(C)C)cc1OC.Cl (stereo not drawn),Latency,Mus musculus [28],20.2 s
same,Efficacy,Mus musculus [3],69%
same,Latency,Mus musculus [29],16.2 s
same,Latency,Mus musculus [30],24.3 s
CCCCNC1CCN(C(=O)CCC(C#N)(c2ccc(OC)c(OC)c2)C(C)C)CC1.Cl (stereo not drawn),Latency,Mus musculus [1],18.7 s
same,Latency,Mus musculus [2],17.4 s
same,Efficacy,Mus musculus [3],0%
same,Latency,Mus musculus [4],17 s
same,Activity,Rattus norvegicus [5],65 g
same,Activity,Rattus norvegicus [6],28.4 g
same,Activity,Rattus norvegicus [7],26.7 g
same,Activity,Rattus norvegicus [8],32 g
same,Activity,Rattus norvegicus [9],56.9 g
same,Activity,Rattus norvegicus [10],59.3 g
COc1ccc(CCN2CCC(NCCCC(C#N)(c3ccc(OC)c(OC)c3)C(C)C)CC2)cc1OC.Cl (stereo not drawn),Latency,Mus musculus [31],18.3 s
same,Efficacy,Mus musculus [3],0%
same,Latency,Mus musculus [32],15.4 s
same,Latency,Mus musculus [33],17.7 s
